Data reported in ChEMBL document CHEMBL1159061, “Synthesis and biological properties of iron chelators based on a bis-2-(2-hydroxy-phenyl)-thiazole-4-carboxamide or -thiocarboxamide (BHPTC) scaffold” (Bioorg Med Chem, 2010).
Activity calls are given as the source filed them. The rule behind the calls is not given here.

How the values were obtained:
[1] = Induction of iron chelating activity by calcein fluorescence assay; assay type: physicochemical
Summary of the method: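 Cell-free calcein assay in 20 mM HEPES, 150 mM NaCl, pH 7.3, at 20 °C with orbital stirring. Calcein was quenched with iron(III) for 6 h to maximal quenching. Fluorescence recovery (ex 485/em 520 nm) was followed for 1 h at various chelator concentrations, and the initial dequenching rate was derived from the kinetics. Three independent experiments.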

[2] = Antiproliferative activity against human HepaRG cells after 72 hrs by MTT assay; assay type: functional, cell-based
Summary of the method: (§1)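 Proliferating HepaRG cells at day 4 (seeded at 2.5×10⁴/cm² in William's E, 10% FCS, insulin, glutamine, hydrocortisone) were exposed for 72 h to a concentration series, with or without added iron(III) as each line states. Viability was read by MTT (0.5 mg/L as printed) for 3 h in serum-free medium, DMSO-solubilized formazan at 535 nm, expressed as % of control SDH activity.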

HepaRG = test: Cytotoxicity against human HepaRG cells assessed as increase in extracellular LDH release at >100 uM after 72 hrs in presence of iron(3); assay type: functional, cell-based
KB [3] = test: Antiproliferative activity against human KB cells at 10 uM after 72 hrs by MTS assay; assay type: functional
Summary of the method: (§2)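 Cells grown under 5% CO2: KB and HepG2 in DMEM with 10% FCS, penicillin, streptomycin and fungizone; HCT116, HT29, HCT15, MCF7, MCF7R, SK-OV3, PC-3, A549, HL60, K562 and SF268 in RPMI. Cells were plated in 96-well plates and dosed 24 h later from DMSO stocks (controls 1% DMSO final). After 72 h, MTS was added for 3 h at 37 °C and absorbance read at 490 nm. Inhibition = (1 − OD treated/OD control)×100, in triplicate.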

KB [4] = test: Antiproliferative activity against human KB cells at 1 uM after 72 hrs by MTS assay; assay type: functional; summary of the method: as §2
HCT-116 [5] = test: Antiproliferative activity against human HCT116 cells at 10 uM after 72 hrs by MTS assay; assay type: functional; conditions: HCT-116, 72 h; summary of the method: as §2
HCT-116 [6] = test: Antiproliferative activity against human HCT116 cells at 1 uM after 72 hrs by MTS assay; assay type: functional; conditions: HCT-116, 72 h; summary of the method: as §2
HT-29 [7] = test: Antiproliferative activity against human HT-29 cells at 10 uM after 72 hrs by MTS assay; assay type: functional; conditions: HT-29, 72 h; summary of the method: as §2
HT-29 [8] = test: Antiproliferative activity against human HT-29 cells at 1 uM after 72 hrs by MTS assay; assay type: functional; conditions: HT-29, 72 h; summary of the method: as §2
HCT-15 [9] = test: Antiproliferative activity against human HCT15 cells at 10 uM after 72 hrs by MTS assay; assay type: functional; conditions: HCT-15, 72 h; summary of the method: as §2
HCT-15 [10] = test: Antiproliferative activity against human HCT15 cells at 1 uM after 72 hrs by MTS assay; assay type: functional; conditions: HCT-15, 72 h; summary of the method: as §2
MCF7 [11] = test: Antiproliferative activity against human MCF7 cells at 10 uM after 72 hrs by MTS assay; assay type: functional; conditions: MCF7, 72 h; summary of the method: as §2
MCF7 [12] = test: Antiproliferative activity against human MCF7 cells at 1 uM after 72 hrs by MTS assay; assay type: functional; conditions: MCF7, 72 h; summary of the method: as §2
MCF7 [13] = test: Antiproliferative activity against doxorubicin-resistant human MCF7 cells at 10 uM after 72 hrs by MTS assay; assay type: functional; conditions: MCF7, 72 h; summary of the method: as §2
MCF7 [14] = test: Antiproliferative activity against doxorubicin-resistant human MCF7 cells at 1 uM after 72 hrs by MTS assay; assay type: functional; conditions: MCF7, 72 h; summary of the method: as §2
A549 [15] = test: Antiproliferative activity against human A549 cells at 10 uM after 72 hrs by MTS assay; assay type: functional; conditions: A549, 72 h; summary of the method: as §2
A549 [16] = test: Antiproliferative activity against human A549 cells at 1 uM after 72 hrs by MTS assay; assay type: functional; conditions: A549, 72 h; summary of the method: as §2
PC-3 [17] = test: Antiproliferative activity against human PC3 cells at 10 uM after 72 hrs by MTS assay; assay type: functional; conditions: PC-3, 72 h; summary of the method: as §2
PC-3 [18] = test: Antiproliferative activity against human PC3 cells at 1 uM after 72 hrs by MTS assay; assay type: functional; conditions: PC-3, 72 h; summary of the method: as §2
SF-268 [19] = test: Antiproliferative activity against human SF268 cells at 10 uM after 72 hrs by MTS assay; assay type: functional; conditions: SF-268, 72 h; summary of the method: as §2
SF-268 [20] = test: Antiproliferative activity against human SF268 cells at 1 uM after 72 hrs by MTS assay; assay type: functional; conditions: SF-268, 72 h; summary of the method: as §2
SK-OV-3 [21] = test: Antiproliferative activity against human SKOV3 cells at 10 uM after 72 hrs by MTS assay; assay type: functional; conditions: SK-OV-3, 72 h; summary of the method: as §2
SK-OV-3 [22] = test: Antiproliferative activity against human SKOV3 cells at 1 uM after 72 hrs by MTS assay; assay type: functional; conditions: SK-OV-3, 72 h; summary of the method: as §2
HL-60 [23] = test: Antiproliferative activity against human HL60 cells at 10 uM after 72 hrs by MTS assay; assay type: functional; conditions: HL-60, 72 h; summary of the method: as §2
HL-60 [24] = test: Antiproliferative activity against human HL60 cells at 1 uM after 72 hrs by MTS assay; assay type: functional; conditions: HL-60, 72 h; summary of the method: as §2
K562 [25] = test: Antiproliferative activity against human K562 cells at 10 uM after 72 hrs by MTS assay; assay type: functional; conditions: K562, 72 h; summary of the method: as §2
K562 [26] = test: Antiproliferative activity against human K562 cells at 1 uM after 72 hrs by MTS assay; assay type: functional; conditions: K562, 72 h; summary of the method: as §2
HepG2 [27] = test: Antiproliferative activity against human HepG2 cells at 10 uM after 72 hrs by MTS assay; assay type: functional; conditions: HepG2, 72 h; summary of the method: as §2
HepG2 [28] = test: Antiproliferative activity against human HepG2 cells at 1 uM after 72 hrs by MTS assay; assay type: functional; conditions: HepG2, 72 h; summary of the method: as §2
[29] = Antiproliferative activity against human HepaRG cells after 72 hrs by MTT assay in presence of iron(3); assay type: functional, cell-based; summary of the method: as §1
Hepatocyte = test: Cytoprotective activity in human hepatocytes assessed as inhibition of FeNTA-induced increase in extracellular LDH activity relative to control; assay type: functional; design: scale not given: the % may be the effect or the level left

SMILES	IC50 [2] [µM]	inhibition at 10 µM (KB [3]) [%]	inhibition at 1 µM (KB [4]) [%]	inhibition at 10 µM (HCT-116 [5]) [%]	inhibition at 1 µM (HCT-116 [6]) [%]	inhibition at 10 µM (HT-29 [7]) [%]	inhibition at 1 µM (HT-29 [8]) [%]	inhibition at 10 µM (HCT-15 [9]) [%]	inhibition at 1 µM (HCT-15 [10]) [%]	inhibition at 10 µM (MCF7 [11]) [%]	inhibition at 1 µM (MCF7 [12]) [%]	inhibition at 10 µM (MCF7 [13]) [%]	inhibition at 1 µM (MCF7 [14]) [%]	inhibition at 10 µM (A549 [15]) [%]	inhibition at 1 µM (A549 [16]) [%]	inhibition at 10 µM (PC-3 [17]) [%]	inhibition at 1 µM (PC-3 [18]) [%]	inhibition at 10 µM (SF-268 [19]) [%]	inhibition at 1 µM (SF-268 [20]) [%]	inhibition at 10 µM (SK-OV-3 [21]) [%]	further results
O=C(O)c1ccc(O)c(-c2nc(C(=S)NCCOCCOCCNC(=S)c3csc(-c4cc(C(=O)O)ccc4O)n3)cs2)c1	114	0	0	0	0	0	0	8	0	0	0	1	0	7	0	0	0	5	0	2	IC50 [1]: 0.07 µM; Activity (HepaRG): Active; inhibition at 1 µM (SK-OV-3 [22]): 3%; inhibition at 10 µM (HL-60 [23]): 0%; inhibition at 1 µM (HL-60 [24]): 0%; inhibition at 10 µM (K562 [25]): 2%; inhibition at 1 µM (K562 [26]): 0%; inhibition at 10 µM (HepG2 [27]): 0%; inhibition at 1 µM (HepG2 [28]): 0%
COC(=O)c1ccc(O)c(-c2nc(C(=O)NCCOCCOCCNC(=O)c3csc(-c4cc(C(=O)OC)ccc4O)n3)cs2)c1	64	28	0	13	0	4	0	14	11	4	0	19	0	11	0	37	8	19	0	22	IC50 [1]: 1 µM; IC50 [29]: 78 µM; Activity (HepaRG): Active; inhibition at 1 µM (SK-OV-3 [22]): 10%; inhibition at 10 µM (HL-60 [23]): 0%; inhibition at 1 µM (HL-60 [24]): 0%; inhibition at 10 µM (K562 [25]): 10%; inhibition at 1 µM (K562 [26]): 2%; inhibition at 10 µM (HepG2 [27]): 26%; inhibition at 1 µM (HepG2 [28]): 0%; Activity (Hepatocyte): 148%
CC(=O)N(O)CCCCCNC(=O)CCC(=O)N(O)CCCCCNC(=O)CCC(=O)N(O)CCCCCN [DEFEROXAMINE]	50	16	0	20	0	42	0	46	0	0	0	9	0	50	2	44	1	33	0	52	IC50 [1]: 4.4 µM; IC50 [29]: 70 µM; inhibition at 1 µM (SK-OV-3 [22]): 5%; inhibition at 10 µM (HL-60 [23]): 0%; inhibition at 1 µM (HL-60 [24]): 0%; inhibition at 10 µM (K562 [25]): 0%; inhibition at 1 µM (K562 [26]): 0%; inhibition at 10 µM (HepG2 [27]): 0%; inhibition at 1 µM (HepG2 [28]): 0%; Activity (Hepatocyte): 162%
COC(=O)c1ccc(O)c(-c2nc(C(=S)NCCOCCOCCNC(=S)c3csc(-c4cc(C(=O)OC)ccc4O)n3)cs2)c1	42	58	5	69	6	3	0	42	1	10	0	64	0	98	8	54	10	62	0	45	IC50 [1]: 0.5 µM; IC50 [29]: 50 µM; inhibition at 1 µM (SK-OV-3 [22]): 10%; inhibition at 10 µM (HL-60 [23]): 52%; inhibition at 1 µM (HL-60 [24]): 0%; inhibition at 10 µM (K562 [25]): 53%; inhibition at 1 µM (K562 [26]): 1%; inhibition at 10 µM (HepG2 [27]): 43%; inhibition at 1 µM (HepG2 [28]): 0%
O=C(O)c1ccc(O)c(-c2nc(C(=O)NCCOCCOCCNC(=O)c3csc(-c4cc(C(=O)O)ccc4O)n3)cs2)c1	120	2	0	0	0	1	0	0	0	0	0	2	0	0	1	8	0	0	0	7	Activity (HepaRG): Active; inhibition at 1 µM (SK-OV-3 [22]): 4%; inhibition at 10 µM (HL-60 [23]): 0%; inhibition at 1 µM (HL-60 [24]): 0%; inhibition at 10 µM (K562 [25]): 9%; inhibition at 1 µM (K562 [26]): 0%; inhibition at 10 µM (HepG2 [27]): 0%; inhibition at 1 µM (HepG2 [28]): 0%; Activity (Hepatocyte): 179%
